The subject of data set [1] is Canis familiaris. Kind of data set: Cardiotoxicity in spontaneously respiring dog assessed as degree of increase in heart rate at 0.3 to 2 mg/kg, iv relative to control. Type of data set: toxicity, organism-based, Canis lupus familiaris. More on the design: dose 0.3-2 mg/kg, route intravenous. The settings on record: in vivo. In outline: (§1)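 Anesthetized, spontaneously respiring dogs. Heart rate was taken from a lead II EKG, and blood pressure from the right femoral artery by transducer. The increase in heart rate (beats/min) was scored on a graded scale with more than 4 dogs per dose, and its duration was recorded. Drugs were dissolved fresh in distilled water, diluted in physiological saline and kept on ice.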

The test system of data set [2] is Canis familiaris. Kind of data set: Cardiotoxicity in spontaneously respiring dog assessed as degree of increase in heart rate at 50 to 240 mg/kg, id relative to control. Format: toxicity, organism-based, Canis lupus familiaris. More on the design: dose 50-240 mg/kg, route intraduodenal. The settings on record: in vivo, other. In outline:
as §1

The subject of data set [3] is Canis familiaris. Kind of data set: Cardiotoxicity in spontaneously respiring dog assessed as degree of increase in heart rate at 125 to 150 mg/kg, it relative to control. Type of data set: toxicity, organism-based, Canis lupus familiaris. Also on record: dose 125-150 mg/kg, route endotracheal. The settings on record: in vivo, inhaled_or_intranasal. Summed up:
as §1

In data set [4] the test system is Canis familiaris. The experiment in a line: Cardiotoxicity in spontaneously respiring dog assessed as time of increase in heart rate at 0.3 to 2 mg/kg, iv relative to control. Type of data set: toxicity, organism-based, Canis lupus familiaris. Also on record: dose 0.3-2 mg/kg, route intravenous. The settings on record: in vivo. In outline: as §1
The subject of data set [5] is Canis familiaris. The experiment in a line: Cardiotoxicity in spontaneously respiring dog assessed as time of increase in heart rate at 50 to 240 mg/kg, id relative to control. Type of data set: toxicity, organism-based, Canis lupus familiaris. Also on record: dose 50-240 mg/kg, route intraduodenal. The settings on record: in vivo, other. Summed up:
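Anesthetized, spontaneously respiring dogs. Heart rate monitored by lead II EKG, with blood pressure taken from the right femoral artery by pressure transducer and recorded on a polygraph. Drug stocks made fresh in distilled water, diluted in physiological saline and kept on ice. Dosing was iv, id or it as listed. The duration of the heart-rate increase was recorded in h, with more than 4 dogs per dose.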

Data set [6] deals with Canis familiaris. Kind of data set: Cardiotoxicity in spontaneously respiring dog assessed as time of increase in heart rate at 125 to 250 mg/kg, it relative to control. Type of data set: toxicity, organism-based, Canis lupus familiaris. The settings on record: in vivo, inhaled_or_intranasal. Also on record: dose 125-250 mg/kg, route endotracheal. Summed up:
as §1

Data set [7] deals with Canis familiaris. Kind of data set: Bronchodilator activity in dog assessed as degree of inhibition of carbachol or histamine-induced bronchoconstriction at 125 to 250 mg/kg, it relative to control. The settings on record: dose mg/kg 125-250; route endotracheal. Format: functional, Canis lupus familiaris. In outline: (§2)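 Dog with airway cannulated through a nonbreathing valve. Bronchoconstriction induced by iv carbachol (2–4 µg/kg) or histamine diphosphate (20–50 µg/kg); airway pressure recorded by pressure transducer. Each compound tested against both agonists in different animals, and results were combined and averaged. Bronchodilation = % inhibition of control constriction; degree scored as +, ++, +++ (20-45, 45-70, >70%) from higher dose, ≥3 dogs/dose; duration in h.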

Data set [8] has as its system Canis familiaris. Kind of data set: Bronchodilator activity in dog assessed as time of inhibition of carbachol or histamine-induced bronchoconstriction at 0.3 to 2 mg/kg, iv relative to control. The settings on record: dose mg/kg 0.3-2. Type of data set: functional, Canis lupus familiaris. In outline:
as §2

Data set [9] has as its system Canis familiaris. The experiment in a line: Bronchodilator activity in dog assessed as time of inhibition of carbachol or histamine-induced bronchoconstriction at 50 to 240 mg/kg, id relative to control. Type of data set: functional, Canis lupus familiaris. The settings on record: dose mg/kg 50-240; route intraduodenal. Summed up: as §2
Data set [10] deals with Canis familiaris. The experiment in a line: Bronchodilator activity in dog assessed as time of inhibition of carbachol or histamine-induced bronchoconstriction at 125 to 250 mg/kg, it relative to control. The settings on record: dose mg/kg 125-250; route endotracheal. Format: functional, Canis lupus familiaris. In outline:
as §2

Data set [11] relates to Canis familiaris. The experiment in a line: Bronchodilator activity in dog assessed as degree of inhibition of carbachol or histamine-induced bronchoconstriction at 0.3 to 2 mg/kg, iv relative to control. Format: functional, Canis lupus familiaris. The settings on record: dose mg/kg 0.3-2. Summed up: as §2
The test system of data set [12] is Canis familiaris. Kind of data set: Bronchodilator activity in dog assessed as degree of inhibition of carbachol or histamine-induced bronchoconstriction at 50 to 240 mg/kg, id relative to control. Type of data set: functional, Canis lupus familiaris. The settings on record: dose mg/kg 50-240; route intraduodenal. Summed up: as §2
The test system of data set [13] is Canis familiaris. Kind of data set: Cardiotoxicity in spontaneously respiring dog assessed as degree of increase in heart rate at 0.35 to 2 mg/kg, iv relative to control. Type of data set: toxicity, organism-based, Canis lupus familiaris. Also on record: dose 0.35-2 mg/kg, route intravenous. The settings on record: in vivo. Summed up:
(§3)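 Anesthetized, spontaneously respiring dogs. Heart rate monitored by lead II EKG; blood pressure from right femoral artery by pressure transducer. Rise in heart rate (beats/min) scored ±=5-15, +=20-40, ++=40-60, +++=>60, n>4/dose; duration of the rise in h. Drug stocks freshly made in distilled water, diluted in physiological saline, kept on ice.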

For data set [14], the system named is Canis familiaris. Kind of data set: Cardiotoxicity in spontaneously respiring dog assessed as degree of increase in heart rate at 50 to 300 mg/kg, id relative to control. Also on record: dose 50-300 mg/kg, route intraduodenal. Type of data set: toxicity, organism-based, Canis lupus familiaris. The settings on record: in vivo, other. In outline:
as §3

For data set [15], the system named is Canis familiaris. The experiment in a line: Cardiotoxicity in spontaneously respiring dog assessed as degree of increase in heart rate at 150 to 300 mg/kg, it relative to control. Type of data set: toxicity, organism-based, Canis lupus familiaris. Also on record: dose 150-300 mg/kg, route endotracheal. The settings on record: in vivo, inhaled_or_intranasal. Summed up:
as §3

Data set [16] relates to Canis familiaris. Kind of data set: Cardiotoxicity in spontaneously respiring dog assessed as time of increase in heart rate at 0.35 to 2 mg/kg, iv relative to control. Type of data set: toxicity, organism-based, Canis lupus familiaris. More on the design: dose 0.35-2 mg/kg, route intravenous. The settings on record: in vivo. In outline:
as §3

The subject of data set [17] is Canis familiaris. Kind of data set: Cardiotoxicity in spontaneously respiring dog assessed as time of increase in heart rate at 50 to 300 mg/kg, id relative to control. Format: toxicity, organism-based, Canis lupus familiaris. More on the design: dose 50-300 mg/kg, route intraduodenal. The settings on record: in vivo, other. Summed up:
as §3

In data set [18] the test system is Canis familiaris. Kind of data set: Cardiotoxicity in spontaneously respiring dog assessed as time of increase in heart rate at 150 to 300 mg/kg, it relative to control. Format: toxicity, organism-based, Canis lupus familiaris. Also on record: dose 150-300 mg/kg, route endotracheal. The settings on record: in vivo, inhaled_or_intranasal. In outline:
as §3

Data set [19] has as its system Canis familiaris. Kind of data set: Bronchodilator activity in dog assessed as time of inhibition of carbachol or histamine-induced bronchoconstriction at 0.35 to 2 mg/kg, iv relative to control. Type of data set: functional, Canis lupus familiaris. The settings on record: dose mg/kg 0.35-2. Summed up: as §2
Data set [20] concerns Canis familiaris. Kind of data set: Bronchodilator activity in dog assessed as time of inhibition of carbachol or histamine-induced bronchoconstriction at 50 to 300 mg/kg, id relative to control. Format: functional, Canis lupus familiaris. The settings on record: dose mg/kg 50-300; route intraduodenal. In outline: as §2
Data set [21] relates to Canis familiaris. Kind of data set: Bronchodilator activity in dog assessed as time of inhibition of carbachol or histamine-induced bronchoconstriction at 150 to 300 mg/kg, it relative to control. Format: functional, Canis lupus familiaris. The settings on record: dose mg/kg 150-300; route endotracheal. Summed up: as §2
The test system of data set [22] is Canis familiaris. Kind of data set: Bronchodilator activity in dog assessed as degree of inhibition of carbachol or histamine-induced bronchoconstriction at 0.35 to 2 mg/kg, iv relative to control. Format: functional, Canis lupus familiaris. The settings on record: dose mg/kg 0.35-2. In outline: as §2
Data set [23] has as its system Canis familiaris. The experiment in a line: Bronchodilator activity in dog assessed as degree of inhibition of carbachol or histamine-induced bronchoconstriction at 50 to 300 mg/kg, id relative to control. Type of data set: functional, Canis lupus familiaris. The settings on record: dose mg/kg 50-300; route intraduodenal. Summed up:
as §2

Data set [24] relates to Canis familiaris. Kind of data set: Bronchodilator activity in dog assessed as degree of inhibition of carbachol or histamine-induced bronchoconstriction at 150 to 300 mg/kg, it relative to control. The settings on record: dose mg/kg 150-300; route endotracheal. Format: functional, Canis lupus familiaris. Summed up:
as §2

Two molecules from ChEMBL document CHEMBL3272249, “Esters of N-tert-butylarterenol. Long-acting new bronchodilators with reduced cardiac effects” (J Med Chem, 1976) can be followed below.

Take `CC(C)NCC(O)c1ccc(O)c(O)c1` (centres undefined) [ISOPROTERENOL]: the results for the Activity with Canis familiaris [1], with Canis familiaris [2] and in the data set with Canis familiaris [3] were above 60%, 40% and 20%, respectively. Moreover, the Time is below 0.25 h in the data set on Canis familiaris [4]; 2 h in the data set on Canis familiaris [5]; 1 h with Canis familiaris [6]; below 1 h in the data set on Canis familiaris [8]; below 2 h with Canis familiaris [9]; below 1 h with Canis familiaris [10]. Also, the “inhibition (INH)” value is listed as above 70% with Canis familiaris [7], above 70% in the data set with Canis familiaris [11] and 20% in the data set on Canis familiaris [12].

On to `CC(C)(C)NC[C@H](O)c1ccc(O)c(O)c1`, for which the values for the Activity with Canis familiaris [13], in the data set with Canis familiaris [14] and in the data set with Canis familiaris [15] were 40%, 40% and 20%, respectively. Further, the Time was below 0.25 h with Canis familiaris [16]; 3 h in the data set with Canis familiaris [17]; 1 h in the data set on Canis familiaris [18]; above 1 h in the data set with Canis familiaris [19]; 3 h in the data set on Canis familiaris [20]; below 2 h in the data set on Canis familiaris [21]. Also, the entries for the “inhibition (INH)” value in the data set with Canis familiaris [22], with Canis familiaris [23] and in the data set with Canis familiaris [24] were above 70%, 45% and above 70%, respectively.
